Source: publication PMC5352298 (Pharmacological research, 2016)
Read-outs that look alike come from different tables or passages of the source.

Assays:
[1] = system: mice (acetic-acid induced abdominal constriction); details: cited from earlier work
rats with SNL neuropathy [2] = details: rat, same paradigm; cited from earlier work
rats with SNL neuropathy [3] = test: Spinal nerve ligation; type: in vivo; details: rat
Method in brief: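 Rats with pre-surgery threshold >15 g underwent L5–L6 spinal nerve ligation under ketamine/xylazine. Test compound at 40, 60 or 80 mg/kg i.p., MC vehicle, or MTMCD positive control, given 7, 14 and 21 days post-surgery. Latin-square design; experimenter blinded. Nine von Frey filaments (0.6–26 g); protected = no response to 15 g. TPE = earliest time of highest mean threshold.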

[4] = system: mice (formalin-induced paw licking); test: Formalin test; type: in vivo, mouse; details: for reduction of licking-time AUC vs control, acute phase: acute phase 0–10 min; for reduction of licking-time AUC vs control, inflammatory phase: inflammatory phase 10–40 min; for ID50 (dose reducing the nociceptive response by 50% compared to control), acute phase / ID50 (dose reducing the nociceptive response by 50% compared to control), inflammatory phase: i.p.
[5] = system: mice (carrageenan induced heat hyperalgesia); test: Carrageenan test, heat hyperalgesia; type: in vivo, mouse; details: for paw thickness an hour following administration: carrageenan injected paw
Method in brief: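 Mice acclimated 1 h on a 30°C plate, then 25 μl carrageenan (20 mg/ml in saline) s.c. into left hind plantar paw. Test compound (10–70 mg/kg), VPA (100 mg/kg) or 0.5% MC given i.p. 15 min before testing at 3 h; Sal/MC and Carr/MC controls; blinded. Radiant heat (35% intensity): flinch latency, mean of two readings 5 min apart, ipsilateral minus contralateral.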

[6] = system: mice (carrageenan induced paw edema); test: Carrageenan induced paw edema; type: in vivo, mouse
Method in brief: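 Male CF-1 mice (20–35 g), n=5 per group. Test compound, ibuprofen (100 mg/kg, positive control) or MC vehicle given i.p. 2 h before intraplantar 25 μl λ-carrageenan; an MC/saline group also included. Both paws measured by caliper at baseline and 0.5, 1, 2, 3, 4, 6, 8 and 24 h. % edema = thickness/baseline. Mean ± s.e.m.; Tukey test.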

[7] = system: mice (acetic-acid induced abdominal constriction); test: Acetic acid-induced abdominal constriction; type: in vivo, mouse; details: for protective index (PI), writhing test: TD50 vs ED50
rat sciatic nerve = test: Sciatic nerve compound action potential; details: 40 Hz
[8] = Pharmacokinetic study in mice; type: in vivo, mouse; details: 80 mg/kg i.p.
Method in brief: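 Mice dosed 80 mg/kg i.p. (suspension in 0.5% MC), 4 per time point. Aortic blood collected after sacrifice at 0.25, 0.5, 1, 1.5, 2, 2.5 and 4 h. Heparinised plasma (3000g, 10 min) stored at −80°C. Chloroform extraction with N-methyl VCD internal standard, then GC/MS. Non-compartmental analysis: Cmax observed; CL/F = Dose/AUC; V/F = CL/F ÷ terminal slope.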

[9] = Pharmacokinetic study in rats; type: in vivo, rat; details: 80 mg/kg i.p.
Method in brief: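 Rats given 80 mg/kg i.p. in 0.5% MC, four animals per time point. Cardiac-puncture blood (5 ml) taken at sacrifice at 0.25, 0.5, 1, 1.5, 2 and 4 h. Plasma (3000g, 10 min) held at −80°C, chloroform-extracted with N-methyl VCD internal standard and assayed by GC/MS. Non-compartmental: observed Cmax, CL/F = Dose/AUC, V/F = CL/F divided by terminal slope.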

[10] = rats, 60 mg/kg, multisol solution, previous study; cited from earlier work
[11] = system: mice (formalin-induced paw licking); details: same test; cited from earlier work
mice = details: mouse, in vivo, ip; cited from earlier work
[12] = sedation for the first 15 minutes after dosing

## CN1C(C(=O)Nc2ccccn2)=C(O)c2ccccc2S1(=O)=O [piroxicam]
[1]
  ED50 in the writhing model: 100 mg/kg

## NCC1(CC(=O)O)CCCCC1 [gabapentin]
Rats with SNL neuropathy [2]
  ED50 (antiallodynic, SNL model): 32 mg/kg

## CCCC(C(N)=O)C(C)CC (stereo not drawn) [SPD, sec-Butylpropylacetamide]
Rats with SNL neuropathy [3]; 60 and 80 mg/kg i.p., p<0.05
  tactile allodynia compared to control: significantly reduced tactile allodynia
Rats with SNL neuropathy [3]; i.p.
  time to peak antiallodynic effect (TPE): 60 min
Rats with SNL neuropathy [3]; i.p., at TPE (60 min), 95% CI of 9–61 mg/kg
  ED50 (antiallodynic, SNL model): 49 mg/kg
[4]; mice
  potency (effective dose) in the formalin test: 70 mg/kg
  ID50 (dose reducing the nociceptive response by 50% compared to control), acute phase: 39 mg/kg
  ID50 (dose reducing the nociceptive response by 50% compared to control), inflammatory phase: 40 mg/kg
[4]; mice, 70 mg/kg i.p.
  reduction of licking-time AUC vs control, acute phase: 55%
  reduction of licking-time AUC vs control, inflammatory phase: 74%
[4]; ratio between ID50 and TD50, TD50 from White et al., 2012
  protective index (PI), formalin test: 2.2
[5]; 70 mg/kg i.p.
  heat hyperalgesia, normalized mean withdrawal time vs Carr/MC: statistically different from the Carr/MC group
[5]
  paw thickness an hour following administration: Neither SPD nor VPA decreased paw thickness
[5]; i.p., at TPE, 95% CI 29.3–110
  ED50 in the carrageenan model (heat hyperalgesia): 49 mg/kg
[6]; 70 mg/kg i.p.
  percent paw thickness up to 24 hours following carrageenan injection: did not decrease percent paw thickness
[7]
  protective index (PI), writhing test: 2.2
[7]; mice, 30, 50 and 70 mg/kg i.p., p<0.001
  mean number of writhes: significantly reduced
[7]; mice, i.p.
  dose of maximum efficacy in the writhing test: 30 mg/kg
[7]; mice, i.p., 95% CI 24.3–67 mg/kg (SPD), 18–61mg/kg (VPA)
  ED50 in the writhing test: 40 mg/kg
Rat sciatic nerve; 3mM, baseline 96.5%
  ratio between last and first CAP (Δf), phasic stimulation: 96%
Rat sciatic nerve; 3mM, baseline 100%
  PAR of the first and last CAP normalized to baseline, phasic stimulation: 90%
[8]
  CL/F: 28.3 mL/min/kg
  peak plasma concentration (Cmax): 77.2 µg/mL
  volume of distribution: 0.9 L/kg
[8]; [12]
  signs of toxicity: not associated with any signs of toxicity except sedation
[9]
  CL/F: 15 mL/min/kg
  peak plasma concentration (Cmax): 66.2 µg/mL
  volume of distribution: 1.1 L/kg
[9]; [12]
  signs of toxicity: not associated with any signs of toxicity except sedation
[10]
  CL/F: 1.9

## CNC(=O)CC1C(C)(C)C1(C)C [MTMCD, N-methyl tetramethylcyclopropyl acetamide, reference compound]
Rats with SNL neuropathy [3]; 80 mg/kg i.p.
  antiallodynic effect vs MC (positive control): antiallodynic effect significantly different than MC

## COc1ccc2c3c1O[C@H]1[C@@H](O)C=C[C@H]4[C@@H](C2)N(C)CC[C@@]341 [codeine]
[11]
  potency (effective dose) in the formalin test: 25 to 50 mg/kg

## CN1CC[C@]23c4c5ccc(O)c4O[C@H]2[C@@H](O)C=C[C@H]3[C@H]1C5 [morphine]
[11]
  potency (effective dose) in the formalin test: 5 to 10 mg/kg

## CCCC(CCC)C(=O)O [VPA, valproic acid, reference compound]
[4]; mice, 70 mg/kg i.p.
  licking time: unable to reduce the licking time significantly
[4]; mice, 100 mg/kg i.p.
  licking time: showed reduction in only one of the two phases evaluated
[4]; mice, 300 mg/kg i.p.
  reduction of licking-time AUC vs control, acute phase: 46%
  reduction of licking-time AUC vs control, inflammatory phase: 75%
[4]; mice
  ID50 (dose reducing the nociceptive response by 50% compared to control), acute phase: 136 mg/kg
  ID50 (dose reducing the nociceptive response by 50% compared to control), inflammatory phase: 113 mg/kg
[5]; 100 mg/kg i.p.
  heat hyperalgesia vs Carr/MC: not able to reduce heat hyperalgesia
[5]
  paw thickness an hour following administration: Neither SPD nor VPA decreased paw thickness
[7]; Mus musculus, ip, read-out: ED50 in the writhing test
  ED50: 44 mg/kg
[7]
  protective index (PI), writhing test: 8.8
[7]; mice, 50 and 100 mg/kg i.p.
  number of writhes: significantly reduced the number of writhes
Rats with SNL neuropathy [2]
  ED50 (antiallodynic, SNL model): 269 mg/kg
mice
  TD50: 391 mg/kg

## CCN(CC)CC(=O)Nc1c(C)cccc1C [lidocaine, Lidocaine, reference compound]
Rat sciatic nerve; 1mM, baseline 100%
  PAR of the first CAP normalized to baseline, phasic stimulation: 22.5%
  PAR of the last CAP normalized to baseline, phasic stimulation: 14.7%

## CC(C)Cc1ccc(C(C)C(=O)O)cc1 (stereo not drawn) [Ibuprofen, reference compound]
[6]; 100 mg/kg i.p., significant after 4 hours (p<0.05)
  percent paw thickness following carrageenan injection: decreased percent paw thickness
[1]
  ED50 in the writhing model: 33 mg/kg

## CC(=O)Oc1ccccc1C(=O)O [aspirin]
[1]
  ED50 in the writhing model: 82 to 228 mg/kg
